Measurements from ChEMBL document CHEMBL1932938, “From COX-2 inhibitor nimesulide to potent anti-cancer agent: synthesis, in vitro, in vivo and pharmacokinetic evaluation” (Eur J Med Chem, 2012).
Calls of active or inactive are those of the source. The calls are words filed in the database; no cut-off is given here.

How the values were obtained:
[1] = system: SK-BR-3; experiment: Cell cycle arrest in human SK-BR-3 cells assessed as accumulation at Sub-G1 phase at 0.50 uM after 18 hrs using propidium iodide staining by FACS analysis; assay type: functional
[2] = system: SK-BR-3; experiment: Cell cycle arrest in human SK-BR-3 cells assessed as accumulation at G1 phase at 0.25 uM after 6 hrs using propidium iodide staining by FACS analysis; assay type: functional
Outline: (§1)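 SKBR-3 cells in RPMI1640 with 10% heat-inactivated FBS at 37 °C and 5% CO₂ were treated for the stated times. Cells were fixed overnight in 70% EtOH at −20 °C, then stained with propidium iodide buffer (38 mM sodium citrate pH 7.5, 69 µM PI, 120 µg/mL RNase A) for 15 min at room temperature in the dark. Up to 1×10⁴ gated cells were analyzed by flow cytometry, giving percent distribution per phase.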

[3] = system: HT-29; experiment: Antitumor activity against human HT-29 cells xenografted in BALB/c athymic nu/nu mouse assessed as decrease in tumor weight at 5 mg/kg/day, ip administered 5 times per week for 3 weeks; assay type: functional, organism-based
Outline: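 Athymic BALB/c nu/nu mice received s.c. HT29 cells in Matrigel, 200 µL per site at two flank sites. Treatment started at ~200 mm³: 5 mg/kg/d i.p., five times weekly for three weeks, in 1% DMSO/sesame oil; controls got vehicle. Three mice per group. Tumors were measured twice weekly by caliper, volume = width²×length/2. Tumors were excised and weighed at the end.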

[4] = system: SK-BR-3; experiment: Cell cycle arrest in human SK-BR-3 cells assessed as accumulation at G2/M phase at 0.25 uM after 12 hrs using propidium iodide staining by FACS analysis; assay type: functional; outline: as §1
[5] = system: RXF 393; experiment: Growth inhibition of human RXF393 cells after 48 hrs by SRB assay; assay type: functional
[6] = system: IGROV-1; experiment: Growth inhibition of human IGROV1 cells after 48 hrs by SRB assay; assay type: functional
[7] = system: SK-BR-3; experiment: Cell cycle arrest in human SK-BR-3 cells assessed as accumulation at Sub-G1 phase at 0.10 uM after 24 hrs using propidium iodide staining by FACS analysis; assay type: functional
[8] = system: HT-29; experiment: Cytotoxicity against human HT-29 cells after 48 hrs by MTT assay; assay type: functional, cell-based; conditions: HT-29, 48 h
Outline: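 HT29 cells (ATCC) kept in RPMI1640 with 10% heat-inactivated FBS, L-glutamine and pyruvate at 37 °C, 5% CO2. Cells plated 24 h, then exposed 48 h to graded compound concentrations in DMSO (0.1% final) beside vehicle controls. Incubated 2 h with 0.5 mg/ml MTT, formazan dissolved in DMSO, A570 read. Six replicates; IC50 from viability.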

[9] = system: SK-BR-3; experiment: Cell cycle arrest in human SK-BR-3 cells assessed as accumulation at G2/M phase at 0.50 uM after 12 hrs using propidium iodide staining by FACS analysis; assay type: functional; outline: as §1
[10] = system: SK-BR-3; experiment: Cell cycle arrest in human SK-BR-3 cells assessed as accumulation at S phase at 0.50 uM after 6 hrs using propidium iodide staining by FACS analysis; assay type: functional
[11] = system: SK-BR-3; experiment: Cell cycle arrest in human SK-BR-3 cells assessed as accumulation at S phase at 0.10 uM after 3 hrs using propidium iodide staining by FACS analysis; assay type: functional; outline: as §1
[12] = system: NCI-H460; experiment: Growth inhibition of human NCI-H460 cells after 48 hrs by SRB assay; assay type: functional
[13] = system: T47D; experiment: Growth inhibition of human T47D cells after 48 hrs by SRB assay; assay type: functional
[14] = system: 786-0; experiment: Growth inhibition of human 786-0 cells after 48 hrs by SRB assay; assay type: functional
[15] = system: OVCAR-3; experiment: Growth inhibition of human OVCAR3 cells after 48 hrs by SRB assay; assay type: functional
[16] = system: TK-10; experiment: Growth inhibition of human TK10 cells after 48 hrs by SRB assay; assay type: functional
[17] = system: SK-BR-3; experiment: Cell cycle arrest in human SK-BR-3 cells assessed as accumulation at G1 phase at 0.50 uM after 18 hrs using propidium iodide staining by FACS analysis; assay type: functional; outline: as §1
[18] = system: SK-BR-3; experiment: Cell cycle arrest in human SK-BR-3 cells assessed as accumulation at S phase at 5 uM after 6 hrs using propidium iodide staining by FACS analysis; assay type: functional
[19] = system: MDA-MB-231; experiment: Growth inhibition of human MDA-MB-231 cells after 48 hrs by SRB assay; assay type: functional
[20] = system: UACC-62; experiment: Growth inhibition of human UACC62 cells after 48 hrs by SRB assay; assay type: functional
[21] = system: SK-BR-3; experiment: Cell cycle arrest in human SK-BR-3 cells assessed as accumulation at S phase at 0.25 uM after 6 hrs using propidium iodide staining by FACS analysis; assay type: functional
[22] = system: SK-BR-3; experiment: Cell cycle arrest in human SK-BR-3 cells assessed as accumulation at G1 phase at 0.10 uM after 24 hrs using propidium iodide staining by FACS analysis; assay type: functional; outline: as §1
[23] = system: SK-BR-3; experiment: Cell cycle arrest in human SK-BR-3 cells assessed as accumulation at G1 phase at 0.25 uM after 18 hrs using propidium iodide staining by FACS analysis; assay type: functional; outline: as §1
[24] = system: MCF7; experiment: Growth inhibition of human MCF7 cells after 48 hrs by SRB assay; assay type: functional
[25] = system: SK-BR-3; experiment: Cell cycle arrest in human SK-BR-3 cells assessed as accumulation at Sub-G1 phase at 0.50 uM after 24 hrs using propidium iodide staining by FACS analysis; assay type: functional
[26] = system: HCT-15; experiment: Growth inhibition of human HCT15 cells after 48 hrs by SRB assay; assay type: functional
[27] = system: SK-BR-3; experiment: Cell cycle arrest in human SK-BR-3 cells assessed as accumulation at S phase at 0.10 uM after 12 hrs using propidium iodide staining by FACS analysis; assay type: functional; outline: as §1
[28] = system: SK-MEL-5; experiment: Growth inhibition of human SK-MEL-5 cells after 48 hrs by SRB assay; assay type: functional
[29] = system: SK-BR-3; experiment: Cell cycle arrest in human SK-BR-3 cells assessed as accumulation at S phase at 0.10 uM after 18 hrs using propidium iodide staining by FACS analysis; assay type: functional; outline: as §1
[30] = system: SK-BR-3; experiment: Cell cycle arrest in human SK-BR-3 cells assessed as accumulation at G1 phase at 0.10 uM after 3 hrs using propidium iodide staining by FACS analysis; assay type: functional; outline: as §1

How did the Activity [1] turn out when `Cc1ccc(C)c(COc2cc(NC(=O)c3ccc4c(c3)OCO4)ccc2N(C)S(C)(=O)=O)c1` was run?
The Activity was 8.47%.

And the Activity [2]?
The Activity was 72.21%.

What about the Activity [3] of the same compound?
The Activity was “Active”.

And the Activity [4]?
Its Activity is 13.35%.

And the “growth inhibition (GI)” value [5]?
The value was “Dose-dependent effect”.

What about the GI50 ([5]; RXF 393, 48 h) of the same compound?
Its GI50 is 128 nM.

And the TGI ([5]; RXF 393, 48 h)?
The TGI was 403 nM.

And the “growth inhibition (GI)” value [6]?
Its value is “Dose-dependent effect”.

What about the GI50 ([6]; IGROV-1, 48 h) of the same compound?
The GI50 was 237 nM.

And the TGI ([6]; IGROV-1, 48 h)?
Its TGI is over 100000 nM.

And the CC50 ([6]; IGROV-1, 48 h, read-out: LC50 (the source's name))?
The CC50 was over 100000 nM.

What about the Activity [7] of the same compound?
The Activity was 11.78%.

What about the IC50 [8] of the same compound?
Its IC50 is 460 nM.

What about the Activity [9] of the same compound?
The Activity was 24.26%.

What about the Activity [10] of the same compound?
The Activity was 14.73%.

What about the Activity [11] of the same compound?
The Activity was 17.2%.

What about the “growth inhibition (GI)” value [12] of the same compound?
The value was “Dose-dependent effect”.

And the GI50 ([12]; NCI-H460, 48 h)?
Its GI50 is 184 nM.

And the TGI ([12]; NCI-H460, 48 h)?
The TGI was 744 nM.

And the CC50 ([12]; NCI-H460, 48 h, read-out: LC50 (the source's name))?
Its CC50 is over 100000 nM.

What about the GI50 [13] of the same compound?
Its GI50 is 682 nM.

And the TGI [13]?
The TGI was over 100000 nM.

What about the “growth inhibition (GI)” value [13] of the same compound?
Its value is “Dose-dependent effect”.

What about the CC50 ([13]; read-out: LC50 (the source's name)) of the same compound?
The CC50 was over 100000 nM.

And the “growth inhibition (GI)” value [14]?
The value was “Dose-dependent effect”.

And the GI50 ([14]; 786-0, 48 h)?
The GI50 was 191 nM.

What about the TGI ([14]; 786-0, 48 h) of the same compound?
Its TGI is 1110 nM.

And the CC50 ([14]; 786-0, 48 h, read-out: LC50 (the source's name))?
Its CC50 is over 100000 nM.

And the “growth inhibition (GI)” value [15]?
Its value is “Dose-dependent effect”.

What about the TGI ([15]; OVCAR-3, 48 h) of the same compound?
The TGI was 166 nM.

What about the “growth inhibition (GI)” value [16] of the same compound?
Its value is “Dose-dependent effect”.

What about the GI50 ([16]; TK-10, 48 h) of the same compound?
The GI50 was 354 nM.

What about the TGI ([16]; TK-10, 48 h) of the same compound?
The TGI was over 100000 nM.

What about the CC50 ([16]; TK-10, 48 h, read-out: LC50 (the source's name)) of the same compound?
Its CC50 is over 100000 nM.

What about the Activity [17] of the same compound?
Its Activity is 61.19%.

And the Activity [18]?
Its Activity is 14.61%.

What about the “growth inhibition (GI)” value [19] of the same compound?
The value was “Dose-dependent effect”.

And the GI50 ([19]; MDA-MB-231, 48 h)?
The GI50 was 256 nM.

And the TGI ([19]; MDA-MB-231, 48 h)?
The TGI was 926 nM.

And the CC50 ([19]; MDA-MB-231, 48 h, read-out: LC50 (the source's name))?
The CC50 was over 100000 nM.

What about the “growth inhibition (GI)” value [20] of the same compound?
The value was “Dose-dependent effect”.

What about the GI50 ([20]; UACC-62, 48 h) of the same compound?
The GI50 was 414 nM.

What about the TGI ([20]; UACC-62, 48 h) of the same compound?
Its TGI is over 100000 nM.

And the CC50 ([20]; UACC-62, 48 h, read-out: LC50 (the source's name))?
The CC50 was over 100000 nM.

And the Activity [21]?
Its Activity is 14.95%.

What about the Activity [22] of the same compound?
Its Activity is 67.9%.

And the Activity [23]?
Its Activity is 73.42%.

What about the “growth inhibition (GI)” value [24] of the same compound?
The value was “Dose-dependent effect”.

What about the TGI ([24]; MCF7, 48 h) of the same compound?
Its TGI is over 100000 nM.

And the CC50 ([24]; MCF7, 48 h, read-out: LC50 (the source's name))?
Its CC50 is over 100000 nM.

What about the Activity [25] of the same compound?
Its Activity is 27.94%.

What about the “growth inhibition (GI)” value [26] of the same compound?
Its value is “Dose-dependent effect”.

What about the GI50 ([26]; HCT-15, 48 h) of the same compound?
Its GI50 is 289 nM.

And the TGI ([26]; HCT-15, 48 h)?
The TGI was over 100000 nM.

What about the CC50 ([26]; HCT-15, 48 h, read-out: LC50 (the source's name)) of the same compound?
The CC50 was over 100000 nM.

And the Activity [27]?
Its Activity is 8.17%.

And the “growth inhibition (GI)” value [28]?
Its value is “Dose-dependent effect”.

And the GI50 ([28]; SK-MEL-5, 48 h)?
The GI50 was 253 nM.

And the TGI ([28]; SK-MEL-5, 48 h)?
Its TGI is 1650 nM.

And the CC50 ([28]; SK-MEL-5, 48 h, read-out: LC50 (the source's name))?
Its CC50 is 34100 nM.

What about the Activity [29] of the same compound?
The Activity was 8.71%.

And the Activity [30]?
Its Activity is 70.84%.
